Source: PubChem BioAssay
In the library only some 2.5% were active in any assay of this set; here they are far more common.
HTRA1 inhibitor – HTRA1 serine protease inhibitors, primary screen, biochemical, fluorescence polarization, HTS; Q92743; recombinant HTRA1, FP-rhodamine activity-based probe; inhibition, % at 5.96 µM; hit rate 0.5% among 340,000; AID 504803, 2011; in the data active = inhibition above about 36%;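 also: 0% = enzyme with DMSO and 100% = wells lacking enzyme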
ABHD4 inh – ABHD4 inhibitors, primary screen, biochemical, fluorescence polarization, mouse. (Lyso)-N-acylphosphatidylethanolamine lipase (Mus musculus), Q8VD66. purified mABHD4, FP-Rh probe fluorescence polarization. inhibition, % at 8.92 µM. hit rate 0.54% among 370,000;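 active = inhibition exceeding the mean over every tested compound plus 3 SD, cut at about 30% in these data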;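 also: 0% = plate median of compound wells and 100% = S159A mutant with DMSO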
Target sequence (Q8VD66 whole entry, looked up): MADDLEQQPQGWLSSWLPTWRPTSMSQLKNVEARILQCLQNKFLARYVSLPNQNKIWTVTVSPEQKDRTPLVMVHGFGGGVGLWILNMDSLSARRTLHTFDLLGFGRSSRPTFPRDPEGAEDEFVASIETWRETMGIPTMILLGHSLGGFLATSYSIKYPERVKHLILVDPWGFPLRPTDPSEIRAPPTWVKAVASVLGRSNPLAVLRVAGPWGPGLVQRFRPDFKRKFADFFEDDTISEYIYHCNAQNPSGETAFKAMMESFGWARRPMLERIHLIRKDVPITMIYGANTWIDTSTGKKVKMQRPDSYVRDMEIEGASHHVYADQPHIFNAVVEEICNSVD
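Test system: mouse ABHD4 enzyme, wild type. Reagent: FP-Rh fluorescent activity-based probe, added after compound pre-incubation. Timing: pre-incubation 45 min, probe exposure 60 min, at 25 °C. Technique: FP readout, ex 525 nm / em 598 nm. Benchmarks: high control S159A mutant with DMSO, low control median of compound wells.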
SIAE inh – human SIAE inhibitors, primary screen, biochemical, fluorescence polarization, FP-Rh probe, 1536-well HTS; SIAE FP-Rh probe binding; Sialate O-acetylesterase (Homo sapiens), Q9HAT2; inhibition, % at 9.66 µM; AID 1053197, 2014; hit rate 0.69% among 370,000;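 active = inhibition above a cutoff: mean of compounds within the control limits plus 3 SD of those, cut at about 17% in these data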;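 also: 0% = plate median of compound wells and 100% = probe without SIAE protein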
TCR-CD3 inh – inhibitors of human TCR-CD3 interaction, primary screen, biochemical, fluorescence, TAMRA-labeled TCR probe | inhibition, % at 9.4 µM | T-cell receptor (TCR) | hit rate 0.37% among 360,000; in the data active = inhibition above about 19%;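 also: recombinant mutant TCR 2C K166C tagged with TAMRA read by polarization; 0% = receptor in buffer alone and 100% = receptor with positive control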
PRMT1 FP inh – PRMT1 methyltransferase inhibitors, primary screen, biochemical, fluorescence polarization | recombinant PRMT1, activity-based probe fluorescence polarization | AID 652257, 2013 | hit rate 1.3% among 370,000 | inhibition, % at 2.79 µM | Protein arginine N-methyltransferase 1 (Homo sapiens), Q99873;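 active = inhibition above about 21% made by adding two undisclosed values, limit read from the data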
PRMT1 inh conf – PRMT1 methyltransferase inhibitors, confirmation, biochemical, fluorescence polarization, triplicate; recombinant His-PRMT1, activity-based probe fluorescence polarization; hit rate 42% among 3,300; AID 687036, 2013; shares compounds with PRMT1 FP inh; inhibition, % at 2.79 µM;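 active = mean inhibition across replicates above the hit cutoff derived for the earlier primary screen, cut at about 22% in these data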
The depositor's hits bear a star; / = not tested or not shown.

SMILES	HTRA1 inhibitor	ABHD4 inh	SIAE inh	TCR-CD3 inh	PRMT1 FP inh	PRMT1 inh conf
Cc1ccccc1CN1CCCCC(NC(=O)c2c(F)cccc2F)C1=O (stereo unspecified)	/	2	7	/	0	/
CC(=O)OCC1=C(C(=O)O)N2C(=O)C(NC(=O)c3ccc(COc4ccc(Cl)cc4)o3)C2SC1 (stereo unspecified)	-27	1	-8	3	36*	12
CC(=O)Nc1ccc(SC[C@H](C)CN2CC[C@H](O)CCC2=O)cc1	-6	3	1	2	26*	38*
CC(C)N1CC=C2C(C#N)=C(N)C(C#N)(C#N)C(c3ccccc3)C2C1 (stereo unspecified)	-1	9	8	9	37*	33*
CCN1CCCCC(NC(=O)c2ccc(C)cc2)C1=O (stereo unspecified)	/	-10	-7	/	-10	/
COCCNC(=O)c1cc(-c2ccccc2)sc1N	/	2	1	-2	32*	-2
CC(=Nc1ccccc1O)c1sc2ccccc2c1O	27	16	5	-3	34*	25*
CC/C(=C/c1sc2ccc(C)cc2[n+]1CCCS(=O)(=O)[O-])SC	/	3	2	4	39*	23*
Nc1ccccc1N=c1ssnc1Cl	-5	1	4	-2	69*	58*
COc1ccc(Nc2nnc(SCc3cc(=O)n4ccsc4n3)s2)cc1	8	14	-9	4	29*	35*
CCn1c(C)nc2cc(C(=O)N/N=C/c3cccc(OC)c3O)ccc21	24	3	-2	0	-4	/
CN1C(=O)c2cc(NC(=O)c3ccc(F)cc3)ccc2OC[C@H]2O[C@H](CC(=O)NC3CCC3)CC[C@H]21	/	-3	7	/	-1	/
C=CCSC1=N/C(=C\c2ccc3c(c2)OCO3)C(=O)S1	-7	9	0	2	3	/
Oc1c(N=Nc2ccccc2)sc2ccccc12	-8	-15	-5	-10	7	/
C=CCCC(=O)N[C@H]1CC[C@@]23CCCN2C(=O)CCC[C@H]3[C@H]1C	/	7	12	/	-3	/
O=Cc1s/c(=N\S(=O)(=O)c2ccccc2)n(CCCCl)c1Cl	-18	3	-6	4	43*	37*
O=C1CC(N2CCC(C(=O)N3CCCCC3)CC2)C(=O)N1 (stereo unspecified)	1	-5	3	-2	62*	7
O=C1CCCN1CCC1CCN(C2CC(=O)N(c3ccc(F)cc3)C2=O)CC1 (stereo unspecified)	0	7	0	9	48*	7
COC(=O)[C@]12C[C@H](CC(=O)NCC34CC5CC(CC(C5)C3)C4)C(=O)N(Cc3ccccc3)C1=C[C@H](C(C)C)O[C@@H]2C1CC1	/	2	1	5	4	/
COc1ccc(-c2csc(NC3=NCCCCC3)n2)cc1	4	4	-2	8	0	/
O=C(CC1SC(=O)NC1=O)Nc1ccc(Cl)cc1 (stereo unspecified)	2	-6	1	6	40*	39*
Cc1cc(SCC(=O)NN)c2cc(Br)ccc2n1	3	15	7	2	64*	60*
CCN(CC)C(=O)CC[C@@H]1CC[C@]2(CCCN(Cc3cccnc3)C2)O1	/	7	0	/	-2	/
O=C1N=C(N2C=CC(=C3C=CNC=C3)C=C2)/C(=C/N=NC(=O)c2ccccc2O)S1	24	19	13	18	39*	23*
COc1ccccc1/C=C/C=C1\Oc2c(ccc(O)c2CN(C)C)C1=O	6	2	-7	-8	27*	16
SMILES	HTRA1 inhibitor	ABHD4 inh	SIAE inh	TCR-CD3 inh	PRMT1 FP inh	PRMT1 inh conf
CCS(=O)(=O)c1ncc(Cl)c(C(=O)Nc2ccc(S(=O)(=O)N3CCC(C)CC3)cc2)n1	-84	-13	-4	0	31*	14
CN(C(=O)c1ccccn1)c1nnc(-c2cccnc2)s1	-1	-8	7	2	0	/
Cc1nc2cc3ccccc3cc2s1	0	2	-3	-4	2	/
O=CN1CCC(=O)N(Cc2ccccc2)c2ccccc21	4	0	2	6	0	/
c1ccc(OC2CCN(c3ncnc4sccc34)CC2)cc1	/	-13	-4	/	-6	/
O=Nc1c(O)[nH]c2c(F)cccc12	13	8	5	-3	1	/
O=S1(=O)c2ccc(Br)cc2OC2CCCC[C@@H]2N1Cc1ccccc1 (stereo partly specified)	/	-1	4	6	3	/
COc1cc2c(cc1NC(=O)CSc1nnc(-c3cccnc3)n1-c1ccc(Br)cc1)oc1ccccc12	/	1	-2	/	1	/
COCC(C)n1c(C)cc(C(=O)CSc2ccc(NC(C)=O)cc2)c1C (stereo unspecified)	11	1	3	5	39*	20
CC[n+]1c(/C=C2\C=C(C)CC(C)(C)C2)sc2ccccc21	6	14	-3	3	44*	16
COc1ccc(-n2c(SCC(=O)Nc3ccc(S(=O)(=O)Nc4nccs4)cc3)nnc2-c2ccco2)cc1	/	-11	-4	/	-1	/
CN(CCO)c1ccc2c(c1)Oc1ccccc1CN(Cc1cn(Cc3ccc(F)cc3)nn1)S2(=O)=O	/	-7	5	/	-3	/
C=CCN1C(=O)[C@@H](CC(=O)NCc2cccc(C(F)(F)F)c2)[C@]2(C(=O)OC)CCCCC=C12	/	-6	-2	/	3	/
CNC(=O)N(O)C1N(/N=C/c2ccc(SC)cc2)C(=S)SC1(C)C (stereo unspecified)	3	-1	1	-8	-1	/
Cn1ncc2c(=S)nc(Cl)[nH]c21	3	2	0	-5	31*	6
O=C(/C=C/c1ccc([N+](=O)[O-])cc1)N(c1ccccn1)C1CCCCC1	-2	7	5	-11	28*	20
CN1CCc2nc(SCC(=O)Nc3cccc(F)c3)c(C#N)c(-c3cccs3)c2C1	-5	5	-8	6	65*	23*
COC(=O)c1cc(-c2ccc(C(C)(C)C)cc2)c(=O)n2c1CCC2	/	5	-2	/	-5	/
O=C(Sc1cccc2cccnc12)c1ccc(F)cc1	/	-3	-2	6	27*	27*
Cc1ccc(C)c2[nH]c(=O)c(CN(Cc3ccc4c(c3)OCO4)Cc3nnnn3Cc3ccco3)cc12	-39	15	4	9	28*	-4
